Assay [1] in a line: Ratio of IC50 against HT-29 colon tumor cell line to IC50 of human endothelial ECV304 cell line. The class given is functional. A digest of the protocol: (§1)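 Endothelial selectivity ratio = IC50 on the tumor line / IC50 on ECV304. […] Wells in triplicate, experiments in triplicate, mean IC50 used. Ratio <10 rated low, 10–20 moderate, >20 high.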
Assay [2] deals with ECV-304. Kind of assay: Cytotoxic activity against ECV304 (human endothelial) cell line. The assay is classed as functional, cell-based. A digest of the protocol:
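1.5 × 10⁴ cells exposed 72 h to compounds in DMSO (final DMSO <0.1%) at 0.5–4 µg/mL, in triplicate wells. Viability read by MTT. Experiment repeated three times; mean IC50 (half-maximal cytotoxicity) reported.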

Assay [3] can be described thus: Ratio of IC50 against DU145 prostate tumor cell line to IC50 of human endothelial ECV304 cell line. The assay is classed as functional, ECV-304. A digest of the protocol:
as §1

Assay [4] has as its system ECV-304. Kind of assay: Ratio of IC50 against PA-1 ovary tumor cell line to IC50 of human endothelial ECV304 cell line. The assay is classed as functional, Female gonad. A digest of the protocol:
as §1

The nature of assay [5]: Ratio of IC50 against L132 Lung tumor cell line to IC50 of human endothelial ECV304 cell line. The class given is functional. A digest of the protocol: as §1
Assay [6] relates to ECV-304. Kind of assay: Inhibition of tube-like structure formation in ECV304 (human endothelial) cell line. The class given is functional.

Converted amounts (≈) assume the structure as drawn. Some results are limits rather than exact numbers.

The record followed here is ChEMBL document CHEMBL1146641, “Synthesis of 3-O-acyl/3-benzylidene/3-hydrazone/3-hydrazine/17-carboxyacryloyl ester derivatives of betulinic acid as anti-angiogenic agents” (Bioorg Med Chem Lett, 2004).

In general, IC50 refers to the concentration that gives 50% inhibition. What is called Inhibition is the share of the control response that was lost under treatment. High values mean a strong effect, low ones a weak effect.

On to `C=C(C)[C@@H]1CC[C@]2(C(=O)O)CC[C@]3(C)C(CCC4[C@@]5(C)CC[C@H](OC(=O)c6ccc(CCCCC)cc6)C(C)(C)C5CC[C@]43C)C12` (stereo not given in full), for which the ECS ratio in assay [1] was 1.84; in assay [3] it was 1.05; with ECV-304 [4], greater than 2.1; in assay [5], 3.1. For the same compound, half-maximal inhibition in the assay on ECV-304 [2] (IC50) required 1.9 µg/mL (≈ 3.01 µM).
For `CC(C)[C@@H]1CC[C@]2(C(=O)O)CC[C@]3(C)C(CCC4[C@@]5(C)CC[C@H](OC(=O)c6ccccc6C(F)(F)F)C(C)(C)C5CC[C@]43C)C12` (stereo not given in full) the same measures were 3.84, greater than 1.5, greater than 1.53, 1.5 and 2.6 µg/mL (≈ 4.12 µM).
As to `CC(C)[C@@H]1CC[C@]2(C(=O)O)CC[C@]3(C)C(CCC4[C@@]5(C)CCC(/N=C/c6ccc(F)c(F)c6)C(C)(C)C5CC[C@]43C)C12` (stereo not given in full), the ECS ratio stood at 11.4 in assay [1], 6.2 in assay [3], 3.7 with ECV-304 [4] and 7.1 in assay [5]. The compound further displayed an IC50 with ECV-304 [2] of 0.35 µg/mL (≈ 0.602 µM). Moreover, the Inhibition in the assay with ECV-304 [6] came out at 32%.
Turning to `C=C(C)[C@@H]1CC[C@]2(C(=O)O)CC[C@]3(C)C(CCC4[C@@]5(C)CC[C@H](OC(=O)Cc6cc(OC)ccc6OC)C(C)(C)C5CC[C@]43C)C12` (stereo not given in full), the ECS ratio is given as greater than 5.6 in assay [1], 0.55 in assay [3] and 2.5 in assay [5]. Further, the half-maximal inhibitory concentration (IC50) with ECV-304 [2] amounted to 1.8 µg/mL (≈ 2.84 µM).
With `C=C(C)[C@@H]1CC[C@]2(C(=O)O)CC[C@]3(C)C(CCC4[C@@]5(C)CC[C@H](OC(=O)c6ccc(CCCCCCC)cc6)C(C)(C)C5CC[C@]43C)C12` (stereo not given in full), the ECS ratio in assay [1] is greater than 5.89; in assay [3] it was greater than 5.8; in the assay with ECV-304 [4] it was greater than 2.3; in assay [5], 4.1. This compound also displayed an IC50 in the assay on ECV-304 [2] of 1.7 µg/mL (≈ 2.58 µM).
Compound `CC(C)[C@@H]1CC[C@]2(C(=O)O)CC[C@]3(C)C(CCC4[C@@]5(C)CC[C@H](O)C(C)(C)C5CC[C@]43C)C12` (stereo not given in full) [DIHYDROBETULINIC ACID] yielded an IC50 in the assay with ECV-304 [2] of less than 4 µg/mL.
With `CC(C)[C@@H]1CC[C@]2(C(=O)O)CC[C@]3(C)C(CCC4[C@@]5(C)CCC(NNc6ccccc6)C(C)(C)C5CC[C@]43C)C12` (stereo not given in full), the ECS ratio is 3.5 in assay [1], 19.8 in assay [3], 7 with ECV-304 [4] and 1.6 in assay [5]. In the assay on ECV-304 [2], this compound registered an IC50 of 0.5 µg/mL (≈ 0.911 µM).
For `C=C(C)[C@@H]1CC[C@]2(C(=O)O)CC[C@]3(C)C(CCC4[C@@]5(C)CC[C@H](OC(=O)c6cccc(C(F)(F)F)c6)C(C)(C)C5CC[C@]43C)C12` (stereo not given in full), the ECS ratio in assay [1] is listed as greater than 11.1; in assay [3] it was greater than 11.1; in the assay on ECV-304 [4], greater than 4.4; in assay [5], 3. For the same compound, the IC50 in the assay with ECV-304 [2] came to 0.9 µg/mL (≈ 1.43 µM).
In the case of `C=C(C)[C@@H]1CC[C@]2(C(=O)O)CC[C@]3(C)C(CCC4[C@@]5(C)CC/C(=N\Nc6ccccc6)C(C)(C)C5CC[C@]43C)C12` (stereo not given in full), the ECS ratio in assay [1] amounted to 4.2; in assay [3], 2.7; in the assay on ECV-304 [4] it was 2.08; in assay [5], 1.9. This compound also came in with an IC50 in the assay on ECV-304 [2] of 2.4 µg/mL (≈ 4.41 µM).
`C=C(C)[C@@H]1CC[C@]2(C(=O)O)CC[C@]3(C)[C@H](CC[C@@H]4[C@@]5(C)CC[C@H](O)C(C)(C)[C@@H]5CC[C@]43C)[C@@H]12` [BETULINIC ACID] gave an IC50 with ECV-304 [2] of 1.2 µg/mL (≈ 2.63 µM). Further, the ECS ratio in assay [3] stood at 2.2; with ECV-304 [4] it was 3.2; in assay [5], 1.
For the compound `COc1ccc(N/N=C2\CC[C@@]3(C)C(CC[C@]4(C)C3CCC3C5[C@H](C(C)C)CC[C@]5(C(=O)O)CC[C@]34C)C2(C)C)cc1` (stereo not given in full), the IC50 in the assay on ECV-304 [2] is less than 4 µg/mL.
For the compound `C=CC(=O)OC(=O)[C@]12CC[C@@H](C(=C)C)C1C1CCC3[C@@]4(C)CC[C@H](O)C(C)(C)C4CC[C@@]3(C)[C@]1(C)CC2` (stereo not given in full), the ECS ratio in assay [1] is recorded as 2.5; in assay [3], greater than 2.5; in the assay on ECV-304 [4], greater than 1; in assay [5], 0.43. Moreover, in the assay on ECV-304 [2], the midpoint of inhibition, the IC50, lay at 4 µg/mL (≈ 7.83 µM).
Compound `CC(C)[C@@H]1CC[C@]2(C(=O)O)CC[C@]3(C)C(CCC4[C@@]5(C)CC/C(=N\O)C(C)(C)C5CC[C@]43C)C12` (stereo not given in full) gave an IC50 in the assay on ECV-304 [2] of less than 4 µg/mL.
Still for that read-out and setting: in the case of `CC(C)[C@@H]1CC[C@]2(C(=O)O)CC[C@]3(C)C(CCC4[C@@]5(C)CCC(=O)C(C)(C)C5CC[C@]43C)C12` (stereo not given in full) it was less than 4 µg/mL.
On to `CC(C)[C@@H]1CC[C@]2(C(=O)O)CC[C@]3(C)C(CCC4[C@@]5(C)CC[C@H](OC(=O)c6ccc(F)cc6F)C(C)(C)C5CC[C@]43C)C12` (stereo not given in full), for which the ECS ratio in assay [1] was 2.4; in assay [3], 3.5; with ECV-304 [4] it was 2.3; in assay [5], 1.5. Further, the IC50 with ECV-304 [2] worked out at 0.7 µg/mL (≈ 1.17 µM). Moreover, in the assay on ECV-304 [6], the Inhibition was determined as 20%.
In the case of `CC(C)[C@@H]1CC[C@]2(C(=O)O)CC[C@]3(C)C(CCC4[C@@]5(C)CCC(/N=C/c6ccc(F)cc6F)C(C)(C)C5CC[C@]43C)C12` (stereo not given in full), the ECS ratio in assay [1] amounted to 2.04; in assay [3] it was 1.04; in the assay with ECV-304 [4] it was 0.54; in assay [5], 1.4. Further, the IC50 in the assay with ECV-304 [2] was determined as 2.4 µg/mL (≈ 4.12 µM). The Inhibition with ECV-304 [6] was found to be 48%.
For `CC(C)[C@@H]1CC[C@]2(C(=O)O)CC[C@]3(C)C(CCC4[C@@]5(C)CC[C@H](OC(=O)c6cc(F)cc(F)c6)C(C)(C)C5CC[C@]43C)C12` (stereo not given in full), the ECS ratio in assay [1] is on record as greater than 14.3; in assay [3] it was 4.5; in assay [5], 1.7. The same compound had an IC50 in the assay on ECV-304 [2] of 0.7 µg/mL (≈ 1.17 µM).
Compound `CC(C)[C@@H]1CC[C@]2(C(=O)O)CC[C@]3(C)C(CCC4[C@@]5(C)CC/C(=N\Nc6ccccc6)C(C)(C)C5CC[C@]43C)C12` (stereo not given in full) registered an IC50 in the assay on ECV-304 [2] of less than 4 µg/mL.
The same measure, in the same setting: in the case of `C=C(C)[C@@H]1CC[C@]2(C(=O)O)CC[C@]3(C)[C@H](CC[C@@H]4[C@@]5(C)CCC(=O)C(C)(C)[C@@H]5CC[C@]43C)[C@@H]12` [BETUNOLIC ACID] it was less than 4 µg/mL.
Consider `COc1ccc(NNC2CC[C@@]3(C)C(CC[C@]4(C)C3CCC3C5[C@H](C(C)C)CC[C@]5(C(=O)O)CC[C@]34C)C2(C)C)cc1` (stereo not given in full), for which the ECS ratio in assay [1] stood at 0.87; in assay [3], 21.1. The compound also gave a half-inhibitory concentration (IC50) in the assay with ECV-304 [2] of 0.4 µg/mL (≈ 0.691 µM).
`C=CC(=O)OC(=O)[C@]12CC[C@@H](C(C)C)C1C1CCC3[C@@]4(C)CC[C@H](O)C(C)(C)C4CC[C@@]3(C)[C@]1(C)CC2` (stereo not given in full): the ECS ratio in assay [1] is listed as 5; in assay [3], greater than 2; in the assay with ECV-304 [4], 0.75; in assay [5] it was 2. The compound further showed an IC50 with ECV-304 [2] of 2 µg/mL (≈ 3.9 µM).
As to `CC(C)[C@@H]1CC[C@]2(C(=O)O)CC[C@]3(C)C(CCC4[C@@]5(C)CCC(N)C(C)(C)C5CC[C@]43C)C12` (stereo not given in full), the IC50 in the assay on ECV-304 [2] was less than 4 µg/mL.
